Measured values published in ChEMBL document CHEMBL1132465, “Design and synthesis of thrombin inhibitors: analogues of MD-805 with reduced stereogenicity and improved potency” (J Med Chem, 1999).
pKi: −log10 of the molar value. Where “and” joins values, the source holds several entries; their conditions need not be identical. Equal entries are not always repeated.

What was measured:
[1] = target: Prothrombin (Bos taurus, UniProt P00735); experiment: Inhibitory activity against bovine thrombin
[2] = The compound was evaluated for the dose to double the control plasma APTT value in the human plasma.; type: functional
Procedure, shortened: (§1)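 Human blood was anticoagulated with one-tenth volume 3.8% trisodium citrate and centrifuged at 1300g for 20 min to give platelet-poor plasma. Plasma was spiked with compound at 0 to about 150 μM. It was activated 5 min at 37 °C with bovine cephalin (ellagic acid) reagent, and clotting was started with 20 mM CaCl2. Clot time was read on a coagulometer. Concentration doubling APTT was read from a concentration–APTT plot.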

[3] = target: T1, Prothrombin (Homo sapiens, UniProt P00734); experiment: Inhibitory activity against human thrombin
[4] = The compound was evaluated for the dose to double the control plasma APTT value in the human plasma; type: functional; procedure, shortened: as §1
[5] = target: T1, Prothrombin; experiment: The compound was evaluated for the inhibitory activity against human thrombin.
Procedure, shortened: (§2)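 Human thrombin (0.0625 U/mL final) in 0.05 M TRIS-HCl pH 8.4 with S-2238, started by enzyme. Absorbance slope at 405 nm was read over 30 s. A range-finding run at about 0.01–100 μM was followed by substrate at 3.125–100 μM with at least two inhibitor levels plus vehicle. DMSO was below 0.5%. Ki = [i]/(Kp/Km − 1) from double-reciprocal plots.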

[6] = target: T1, Prothrombin; experiment: The compound was evaluated for the inhibitory activity against human thrombin; procedure, shortened: as §2
[7] = TThe compound was evaluated for the APTT value expressed as multiplies of control and was measured at the termination of the experiment (45 min later) in the rat model of arterial thrombosis at 1.0 dose (mg/kg); type: functional
Procedure, shortened: (§3)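 Rat arterial thrombosis model with sc dosing 1 h before clamping the dorsal aorta. Blood was taken via carotid cannula into one-tenth volume 3.8% trisodium citrate just before clamping and at termination, 45 min later. APTT was measured on plasma and expressed as a multiple of control, mean ± SEM, n = 5.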

[8] = tested on: Rattus norvegicus; experiment: Percentage inhibition on the f fibrinogen accumulation in the rat model of Arterial thrombosis at 3.0 dose (mg/kg); type: functional
Procedure, shortened: (§4)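 Rat dorsal aorta injury model. Rats received 111In-labelled platelets 24 h and 125I-fibrinogen 10 min before injury. The aorta was clamped with modified forceps for 1 min, then blood flowed 45 min. The vessel was excised, washed in 5% citrate and gamma-counted, and counts were converted to mg blood equivalents. Dosing was iv 1 min or sc 1 h before clamping. Result is % inhibition versus placebo accumulation, mean ± SEM, n = 5.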

[9] = The compound was evaluated for the APTT value expressed as multiplies of control and was measured at the termination of the experiment (45 min later) in the rat model of arterial thrombosis at 2.0 dose (mg/kg); type: functional; procedure, shortened: as §3
[10] = tested on: Rattus norvegicus; experiment: Percentage inhibition on venous stasis thrombosis in the rat at 0.05 dose (mg/kg); type: functional
Procedure, shortened: (§5)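 Rat acute venous stasis. The vessel was excised after 10 min and the thrombus weighed. Compound was dosed iv 2 min or sc 1 h before stasis. Result is % inhibition of mean control thrombus weight relative to placebo, mean ± SEM, n = 5.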

[11] = target: Chymotrypsinogen A (Bos taurus, UniProt P00766); experiment: The compound was evaluated for the inhibitory activity against bovine Chymotrypsinogen
Procedure, shortened: (§6)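 Chromogenic assay run as for thrombin, with S-2222 (trypsin) or S-2586 (chymotrypsin) as substrate. Enzymes were bovine. Buffer was 0.05 M TRIS-HCl, pH 8.4. Compound stocks were in DMSO (final below 0.5%). Rate was read at 405 nm over 30 s. Ki came from double-reciprocal plots across a range of substrate concentrations.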

[12] = tested on: Rattus norvegicus; experiment: Percentage inhibition on the f fibrinogen accumulation in the rat model of Arterial thrombosis at 10.0 dose (mg/kg); type: functional; procedure, shortened: as §4
[13] = tested on: Rattus norvegicus; experiment: Percentage inhibition on venous stasis thrombosis in the rat at 1.0 dose (mg/kg); type: functional; procedure, shortened: as §5
[14] = tested on: Rattus norvegicus; experiment: Percentage inhibition on venous stasis thrombosis in the rat at 2.0 dose (mg/kg); type: functional; procedure, shortened: as §5
[15] = tested on: Rattus norvegicus; experiment: Percentage inhibition on venous stasis thrombosis in the rat at 6.0 dose (mg/kg); type: functional; procedure, shortened: as §5
[16] = tested on: Rattus norvegicus; experiment: Percentage inhibition on the f fibrinogen accumulation in the rat model of Arterial thrombosis at 1.0 dose (mg/kg); type: functional; procedure, shortened: as §4
[17] = tested on: Rattus norvegicus; experiment: Percentage inhibition on the f fibrinogen accumulation in the rat model of Arterial thrombosis at 2.0 dose (mg/kg); type: functional; procedure, shortened: as §4
[18] = tested on: Rattus norvegicus; experiment: Percentage inhibition on the f fibrinogen accumulation in the rat model of Arterial thrombosis at 30.0 dose (mg/kg); type: functional; procedure, shortened: as §4
[19] = tested on: Rattus norvegicus; experiment: Percentage inhibition on the platelet accumulation in the rat model of Arterial thrombosis at 3.0 dose (mg/kg); type: functional; procedure, shortened: as §4
[20] = tested on: Rattus norvegicus; experiment: Percentage inhibition on the platelet accumulation in the rat model of Arterial thrombosis at 30.0 dose (mg/kg); type: functional; procedure, shortened: as §4
[21] = target: Plasminogen (Homo sapiens, UniProt P00747); experiment: The compound was evaluated for the inhibitory activity against human plasmin
Sequence of Plasminogen (P00747 97-580 limits assumed): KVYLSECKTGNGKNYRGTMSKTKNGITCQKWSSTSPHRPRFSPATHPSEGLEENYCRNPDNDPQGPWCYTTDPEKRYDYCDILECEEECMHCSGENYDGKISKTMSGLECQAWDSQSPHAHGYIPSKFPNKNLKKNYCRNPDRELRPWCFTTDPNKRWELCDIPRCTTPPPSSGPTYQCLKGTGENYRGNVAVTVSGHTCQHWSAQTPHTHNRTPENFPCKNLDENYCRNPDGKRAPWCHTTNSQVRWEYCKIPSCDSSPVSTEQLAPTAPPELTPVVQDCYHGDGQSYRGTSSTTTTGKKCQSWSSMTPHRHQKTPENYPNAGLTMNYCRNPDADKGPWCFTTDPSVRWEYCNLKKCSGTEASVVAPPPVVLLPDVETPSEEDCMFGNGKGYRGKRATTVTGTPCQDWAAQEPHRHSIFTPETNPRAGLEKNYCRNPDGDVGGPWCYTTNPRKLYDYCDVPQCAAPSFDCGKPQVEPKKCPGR
Sequence of Plasminogen (P00747 581-810 limits assumed): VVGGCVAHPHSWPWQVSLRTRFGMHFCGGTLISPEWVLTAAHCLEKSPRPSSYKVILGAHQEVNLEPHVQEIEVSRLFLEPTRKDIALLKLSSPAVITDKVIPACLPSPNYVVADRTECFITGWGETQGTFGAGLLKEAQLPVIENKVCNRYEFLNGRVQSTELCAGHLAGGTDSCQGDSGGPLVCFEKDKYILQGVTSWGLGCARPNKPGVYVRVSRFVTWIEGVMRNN
Procedure, shortened: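 Human plasmin, S-2251 chromogenic substrate, 0.05 M TRIS-HCl pH 8.4. Run like the thrombin assay: DMSO stock (final below 0.5%), initial rate at 405 nm over 30 s, substrate varied across a range. Ki was calculated from Lineweaver-Burk intercepts of control and inhibited curves.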

[22] = tested on: Rattus norvegicus; experiment: Percentage inhibition on venous stasis thrombosis in the rat at 0.1 dose (mg/kg); type: functional; procedure, shortened: as §5
[23] = tested on: Rattus norvegicus; experiment: Percentage inhibition on the platelet accumulation in the rat model of Arterial thrombosis at 0.3 dose (mg/kg); type: functional; procedure, shortened: as §4
[24] = The compound was evaluated for the APTT value expressed as multiplies of control and was measured at the termination of the experiment (45 min later) in the rat model of arterial thrombosis at 30.0 dose (mg/kg); type: functional; procedure, shortened: as §3
[25] = tested on: Rattus norvegicus; experiment: Percentage inhibition on the platelet accumulation in the rat model of Arterial thrombosis at 2.0 dose (mg/kg); type: functional; procedure, shortened: as §4
[26] = tested on: Rattus norvegicus; experiment: Percentage inhibition on venous stasis thrombosis in the rat at 3.0 dose (mg/kg); type: functional; procedure, shortened: as §5
[27] = target: T2, Trypsin II (Bos taurus, UniProt Q29463); experiment: The compound was evaluated for the inhibitory activity against bovine trypsin; procedure, shortened: as §6
T2 sequence (Q29463 whole entry): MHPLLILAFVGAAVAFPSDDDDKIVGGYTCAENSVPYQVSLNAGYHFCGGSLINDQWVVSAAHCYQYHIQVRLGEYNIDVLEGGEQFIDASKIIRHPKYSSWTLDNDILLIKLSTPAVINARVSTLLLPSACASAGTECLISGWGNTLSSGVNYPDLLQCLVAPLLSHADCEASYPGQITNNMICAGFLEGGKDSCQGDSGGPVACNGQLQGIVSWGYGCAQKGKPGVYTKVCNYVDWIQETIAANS

[28] = TThe compound was evaluated for the APTT value expressed as multiplies of control and was measured at the termination of the experiment (45 min later) in the rat model of arterial thrombosis at 10.0d ose (mg/kg); type: functional; procedure, shortened: as §3
[29] = The compound was evaluated for the APTT value expressed as multiplies of control and was measured at the termination of the experiment (45 min later) in the rat model of arterial thrombosis at 3.0 dose (mg/kg); type: functional; procedure, shortened: as §3
[30] = tested on: Rattus norvegicus; experiment: Percentage inhibition on the platelet accumulation in the rat model of Arterial thrombosis at 10.0 dose (mg/kg); type: functional; procedure, shortened: as §4

CC1CNc2c(cccc2S(=O)(=O)NC(CCCN=C(N)N)C(=O)N2CCCC[C@H]2CO)C1 (some centres not stated)
pKi [1]: 7.64

CC1(C)CNc2c(cccc2S(=O)(=O)NC(CCCN=C(N)N)C(=O)N2CCC(CCF)CC2)C1 (configuration not stated)
IC200 [2]: 2.1 µM
pKi [3]: 8.24

CCC1CCN(C(=O)C(CCCN=C(N)N)NS(=O)(=O)c2cccc3c2NCC(C)C3)CC1 (configuration not stated)
pKi [1]: 7.57
IC200 [4]: 6.27 µM

CC1CNc2c(cccc2S(=O)(=O)NC(CCCN=C(N)N)C(=O)N2CCC(CCC(=O)NCCC(=O)O)CC2)C1 (configuration not stated)
pKi [1]: 6.51
pKi [5]: 6.55

CC1CNc2c(cccc2S(=O)(=O)NC(CCCN=C(N)N)C(=O)N2CCC(CCNC(=O)CCP(=O)(O)O)CC2)C1 (configuration not stated)
pKi [1]: 4.45

CC1(C)CNc2c(cc(Cl)cc2S(=O)(=O)NC(CCCN=C(N)N)C(=O)N2CCC(CC(F)F)CC2)C1 (configuration not stated)
IC200 [2]: 6 µM
pKi [3]: 7.92

CC(C)(c1ccccc1)c1cccc(S(=O)(=O)NC(CCCNC(=N)N)C(=O)N2CCCC[C@H]2CO)c1 (some centres not stated)
pKi [1]: 5.52

CC1CNc2c(cccc2S(=O)(=O)NC(CCCNC(=N)N)C(=O)N2CCc3ccccc3C2)C1 (configuration not stated)
pKi [1]: 7.64

CC1(C)CNc2c(cc(Cl)cc2S(=O)(=O)NC(CCCN=C(N)N)C(=O)N2CCC(CCOC(=O)C(C)(C)C)CC2)C1 (configuration not stated)
pKi [1]: 7.25
IC200 [4]: 8.5 µM

CC1(C)CNc2c(cc(Cl)cc2S(=O)(=O)NC(CCCN=C(N)N)C(=O)N2CCC(CCF)CC2)C1 (configuration not stated)
IC200 [4]: 3.25 µM
pKi [3]: 8.18

CC(=O)NCCC1CCN(C(=O)C(CCCN=C(N)N)NS(=O)(=O)c2cccc3c2NCC(C)C3)CC1 (configuration not stated)
pKi [1]: 7.35
pKi [6]: 7.18
IC200 [2]: 1.8 µM

CC1CNc2c(cccc2S(=O)(=O)NC(CCCN=C(N)N)C(=O)N2CCC[C@@H](CO)C2)C1 (some centres not stated)
pKi [1]: 5.82

C[C@H]1CNc2c(cccc2S(=O)(=O)NC(CCCNC(=N)N)C(=O)N2CCC(CCO)CC2)C1 (some centres not stated)
pKi [1]: 7.34

CC1CNc2c(cccc2S(=O)(=O)NC(CCCN=C(N)N)C(=O)N2CCC(CCOC(=O)CCC(=O)O)CC2)C1 (configuration not stated)
pKi [1]: 7.47

CC1CNc2c(cccc2S(=O)(=O)NC(CCCNC(=N)N)C(=O)N2CCC(CCOC(=O)CCCC(=O)O)CC2)C1 (configuration not stated)
pKi [1]: 6.77

N=C(N)NCCCC(NS(=O)(=O)c1cccc2c1NCCC2)C(=O)N1CCC(CCO)CC1 (configuration not stated)
pKi [1]: 6.31

CC1(C)CNc2c(cccc2S(=O)(=O)NC(CCCN=C(N)N)C(=O)N2CCC(CC(F)F)CC2)C1 (configuration not stated)
IC200 [2]: 1.5 µM
pKi [3]: 8.22

CC1CNc2c(cccc2S(=O)(=O)NC(CCCN=C(N)N)C(=O)N2CCC(CCOC(=O)CC(=O)O)CC2)C1 (configuration not stated)
pKi [1]: 6.44

CC1(C)CNc2c(cccc2S(=O)(=O)NC(CCCN=C(N)N)C(=O)N2CCC(CCO)CC2)C1 (configuration not stated)
APTT [7]: 1
Inhibition [8]: 28.8%
APTT [9]: 1.5 and 1
Inhibition [10]: 2.3%
pKi [11]: < 4.08
Inhibition [12]: 45.5%
Inhibition [13]: 100% and 50%
Inhibition [14]: 79.8%
Inhibition [15]: 95.2%
Inhibition [16]: 24.2%
Inhibition [17]: 3.5%
Inhibition [18]: 49.9%
IC200 [4]: 1.9 µM
Inhibition [19]: 94.4% and 82% and 61.2%
Inhibition [20]: 69.8%
pKi [21]: 3.68
Inhibition [22]: 45.1%
Inhibition [23]: 58% and 36.4%
APTT [24]: 2.5
Inhibition [25]: 38.5%
Inhibition [26]: 71.7%
pKi [27]: 5.15
APTT [28]: 1.7
APTT [29]: 1.5 and 1.3
Inhibition [30]: 68.3%
